Values after ≈ are worked out from the molar mass of the structure shown.
Legend:
[1] = tested on: LoVo/Dx (Homo sapiens); assay: cells
[2] = tested on: LoVo; assay: Resistance index measured as the ratio of IC50 of LoVo/Dx cell line to that of LoVo cell line.; assay type: functional, Homo sapiens
[3] = tested on: P388; assay: In vivo antitumor activity was measured on systemic P388 murine leukemia cells. Maximum tested dose 40 mg/kg/day.; assay type: functional, Mus musculus
Method in brief: (§1)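 CD2F1 male mice given 10⁶ P388 leukemia cells iv (day 0); drug given iv on days 1, 4 and 7. Survival expressed as T/C% = median survival time of treated / median survival of controls × 100, reported at optimal dose (mg/kg/day) or maximum tested dose.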

[4] = tested on: LoVo; assay: In vitro cytotoxicity on human colon adenocarcinoma (LoVo ) tumor cell line.; assay type: functional, cell-based
[5] = tested on: MX1; assay: In vivo antitumor activity was measured on MX-1 human mammary carcinoma cells. TWI%=tumor weight inhibition. Maximum tested dose 90 mg/kg/day.; assay type: functional
[6] = tested on: P388; assay: In vivo antitumor activity was measured on systemic P388 murine leukemia cells. Optimal dose 120 mg/kg/day.; assay type: functional, Mus musculus
Method in brief: as §1

[7] = tested on: MX1; assay: In vivo antitumor activity was measured on MX-1 human mammary carcinoma cells. TWI%=tumor weight inhibition. Optimal dose 130 mg/kg/day.; assay type: functional
[8] = tested on: MX1; assay: In vivo antitumor activity was measured on MX-1 human mammary carcinoma cells. TWI%=tumor weight inhibition. Optimal dose 1.3 mg/kg/day.; assay type: functional
[9] = tested on: P388; assay: In vivo antitumor activity was measured on systemic P388 murine leukemia cells. Optimal dose 13 mg/kg/day.; assay type: functional, Mus musculus
Method in brief: as §1

[10] = tested on: P388; assay: In vivo antitumor activity was measured on systemic P388 murine leukemia cells. Optimal dose 90 mg/kg/day.; assay type: functional, Mus musculus
Method in brief: as §1

[11] = tested on: MX1; assay: In vivo antitumor activity was measured on MX-1 human mammary carcinoma cells. TWI%=tumor weight inhibition. Optimal dose 120 mg/kg/day.; assay type: functional
[12] = tested on: P388; assay: In vivo antitumor activity was measured on systemic P388 murine leukemia cells. Toxic deaths observed at dose 18 mg/kg/day.; assay type: functional, Mus musculus
[13] = tested on: MX1; assay: In vivo antitumor activity was measured on MX-1 human mammary carcinoma cells. TWI%=tumor weight inhibition. Optimal dose 8 mg/kg/day.; assay type: functional
[14] = tested on: P388; assay: In vivo antitumor activity was measured on systemic P388 murine leukemia cells. Maximum tested dose 3 mg/kg/day.; assay type: functional, Mus musculus
Method in brief: as §1

[15] = tested on: MX1; assay: In vivo antitumor activity was measured on MX-1 human mammary carcinoma cells. TWI%=tumor weight inhibition. Optimal dose 24 mg/kg/day.; assay type: functional
[16] = tested on: P388; assay: In vivo antitumor activity was measured on systemic P388 murine leukemia cells. Optimal dose 40 mg/kg/day.; assay type: functional, Mus musculus; settings: in the assay text read “6 mg/kg/day” for “40 mg/kg/day”
Method in brief: as §1

[17] = tested on: P388; assay: In vivo antitumor activity was measured on systemic P388 murine leukemia cells. Optimal dose 1.5 mg/kg/day.; assay type: functional, Mus musculus
Method in brief: as §1

[18] = tested on: MX1; assay: In vivo antitumor activity was measured on MX-1 human mammary carcinoma cells. TWI%=tumor weight inhibition. Optimal dose 10 mg/kg/day.; assay type: functional
[19] = tested on: P388; assay: In vivo antitumor activity was measured on systemic P388 murine leukemia cells. Optimal dose 7.5 mg/kg/day.; assay type: functional, Mus musculus
Method in brief: as §1

[20] = tested on: MX1; assay: In vivo antitumor activity was measured on MX-1 human mammary carcinoma cells. TWI%=tumor weight inhibition. Optimal dose 11 mg/kg/day.; assay type: functional
[21] = tested on: P388; assay: In vivo antitumor activity was measured on systemic P388 murine leukemia cells. Optimal dose 9 mg/kg/day.; assay type: functional, Mus musculus
Method in brief: as §1

[22] = tested on: MX1; assay: In vivo antitumor activity was measured on MX-1 human mammary carcinoma cells. TWI%=tumor weight inhibition. Optimal dose 150 mg/kg/day.; assay type: functional
[23] = tested on: MX1; assay: In vivo antitumor activity was measured on MX-1 human mammary carcinoma cells. TWI%=tumor weight inhibition. Optimal dose 4.5 mg/kg/day.; assay type: functional
[24] = tested on: P388; assay: In vivo antitumor activity was measured on systemic P388 murine leukemia cells. Optimal dose 2 mg/kg/day.; assay type: functional, Mus musculus
Method in brief: as §1

[25] = tested on: P388; assay: In vivo antitumor activity was measured on systemic P388 murine leukemia cells. Maximum tested dose 60 (mg/kg/day); assay type: functional, Mus musculus
Method in brief: as §1

[26] = tested on: MX1; assay: In vivo antitumor activity was measured on MX-1 human mammary carcinoma cells. TWI%=tumor weight inhibition. Optimal dose 6 mg/kg/day.; assay type: functional
[27] = tested on: P388; assay: In vivo antitumor activity was measured on systemic P388 murine leukemia cells. Optimal dose 3 mg/kg/day.; assay type: functional, Mus musculus
Method in brief: as §1

[28] = tested on: MX1; assay: Antitumor activity was measured on MX-1 human mammary carcinoma cells. TWI%=tumor weight inhibition. Optimal dose at 13.5 mg/kg/day; assay type: functional
[29] = tested on: P388; assay: In vivo antitumor activity was measured on systemic P388 murine leukemia cells. Optimal dose at 13.5 mg/kg/day; assay type: functional, Mus musculus
Method in brief: as §1

[30] = tested on: MX1; assay: Antitumor activity was measured on MX-1 human mammary carcinoma cells. TWI%=tumor weight inhibition. Optimal dose at 7.5 mg/kg/day; assay type: functional
[31] = tested on: P388; assay: In vivo antitumor activity was measured on systemic P388 murine leukemia cells. Optimal dose at 7.5 mg/kg/day; assay type: functional, Mus musculus
Method in brief: as §1

[32] = tested on: MX1; assay: In vivo antitumor activity was measured on MX-1 human mammary carcinoma cells. TWI%=tumor weight inhibition. Optimal dose at 3 mg/kg/day; assay type: functional
[33] = tested on: P388; assay: In vivo antitumor activity was measured on systemic P388 murine leukemia cells. Optimal dose at 3 mg/kg/day; assay type: functional, Mus musculus
Method in brief: as §1

Compound	IC50 [1] [µg/mL]	RI [2]	IC50 [4] [µg/mL]	other results
CN(C)CCCNc1ccc2c3c(nn2CCN(C)C)-c2cnccc2C(=O)c13	2.13 (≈ 5.43 µM)	6.4	0.33 (≈ 0.841 µM)	T/C [3]: 138%; TWI [5]: 141%
O=C1c2ccncc2-c2nn(CCNCCO)c3ccc(NCCN(CCO)CCO)c1c23	> 100	–	> 100	T/C [6]: 111%; TWI [7]: 45%
CNCCNc1ccc2c3c(nn2CCN(C)C)-c2cnccc2C(=O)c13	3.78 (≈ 10.4 µM)	126	0.03 (≈ 0.0823 µM)	TWI [8]: 68%; T/C [9]: 262%
O=C1c2ccncc2-c2nn(CCNCCO)c3ccc(NCCO)c1c23	> 100	>1.9	53.1 (≈ 145 µM)	T/C [10]: 113%; TWI [11]: 49%
CN(C)CCn1nc2c3c(c(NCCCN)ccc31)C(=O)c1ccncc1-2	12.5 (≈ 34.3 µM)	7.6	1.65 (≈ 4.53 µM)	T/C [12]: 125%; TWI [13]: 73%
CN(C)CCn1nc2c3c(c(NCCN4CCCCC4)ccc31)C(=O)c1ccncc1-2	0.39 (≈ 0.932 µM)	1.1	0.35 (≈ 0.836 µM)	T/C [14]: 113%; TWI [15]: 6%
CNCCn1nc2c3c(c(NCCNCCO)ccc31)C(=O)c1ccncc1-2	31.6 (≈ 83.1 µM)	109	0.29 (≈ 0.762 µM)	T/C [16]: 181%
CNCCNc1ccc2c3c(nn2CCNC)-c2cnccc2C(=O)c13	3.14 (≈ 8.96 µM)	78	0.04 (≈ 0.114 µM)	T/C [17]: 167%
CN(C)CCCn1nc2c3c(c(NCCNCCO)ccc31)C(=O)c1ccncc1-2	90 (≈ 220 µM)	300	0.3 (≈ 0.734 µM)	TWI [18]: 98%; T/C [19]: 166%
CN(C)CCNc1ccc2c3c(nn2CCN)-c2cnccc2C(=O)c13	15.9 (≈ 45.4 µM)	53	0.3 (≈ 0.856 µM)	TWI [20]: 80%; T/C [21]: 231%
NCCn1nc2c3c(c(NCCN(CCO)CCO)ccc31)C(=O)c1ccncc1-2	> 100	2.1	46.4 (≈ 113 µM)	T/C [19]: 194%; TWI [22]: 50%
CN(C)CCn1nc2c3c(c(NCCN)ccc31)C(=O)c1ccncc1-2	4.3 (≈ 12.3 µM)	27	0.16 (≈ 0.457 µM)	TWI [23]: 87%; T/C [24]: 213%
NCCNc1ccc2c3c(nn2CCO)-c2cnccc2C(=O)c13	> 100	>3.5	28.6 (≈ 88.4 µM)	T/C [25]: 106%
CNCCNc1ccc2c3c(nn2CCN)-c2cnccc2C(=O)c13	10.2 (≈ 30.3 µM)	49	0.21 (≈ 0.624 µM)	TWI [26]: 70%; T/C [27]: 153%
Cl.Cl.O=C1c2c(O)cccc2-c2nn(CCNCCO)c3ccc(NCCNCCO)c1c23	44.5	840	0.053	TWI [28]: 95%; T/C [29]: 147%
COc1cccc2c1C(=O)c1c(O)c3c(c(O)c1C2=O)C[C@@](O)(C(=O)CO)C[C@@H]3O[C@H]1C[C@H](N)[C@H](O)[C@H](C)O1 [DOXORUBICIN]	53 (≈ 97.5 µM)	91.3	0.58 (≈ 1.07 µM)	TWI [30]: 64%; T/C [31]: 200%
O=C1c2c(O)ccc(O)c2C(=O)c2c(NCCNCCO)ccc(NCCNCCO)c21 [MITOXANTRONE]	0.67 (≈ 1.51 µM)	28	0.024 (≈ 0.054 µM)	TWI [32]: 57%; T/C [33]: 197%

From ChEMBL document CHEMBL1131450, “Synthesis and antitumor evaluation of 2,5-disubstituted-indazolo[4, 3-gh]isoquinolin-6(2H)-ones (9-aza-anthrapyrazoles)” (J Med Chem, 1998)
